Compound activity deposited in PubChem BioAssay by Sanford-Burnham Center for Chemical Genomics.
The list is not random: actives were taken first. Their share in the collection is about 4.4%.
SENP1 inh = human SENP1 catalytic domain inhibitors, primary screen, biochemical, FRET, uHTS; AID 624204, 2012; 360,000 tested, 0.21% active; inhibition, % at 10 µM; recombinant SENP1 catalytic domain, CyPet-SUMO1-YPet FRET cleavage; Sentrin-specific protease 1 (Homo sapiens), Q9P0U3;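 active means inhibition at least 30% at 10 µM, raw YFP signal under a set limit, fluorescence ratio 0.5 to 1.5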;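 further: 0% = enzyme with DMSO and 100% = no enzyme wells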
Target sequence (Q9P0U3 419-644 limits assumed): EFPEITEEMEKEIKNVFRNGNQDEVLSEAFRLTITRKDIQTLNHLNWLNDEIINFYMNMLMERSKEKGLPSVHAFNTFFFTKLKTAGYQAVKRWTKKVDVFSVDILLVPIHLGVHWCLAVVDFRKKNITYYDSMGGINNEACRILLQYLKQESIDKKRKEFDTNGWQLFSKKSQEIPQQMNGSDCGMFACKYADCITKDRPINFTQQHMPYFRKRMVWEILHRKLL
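Material: hSENP1 catalytic domain, recombinant; medium: Tris pH 8 with BME, BSA, NP40 and catalase; compound: single concentration of 10 µM compound, 0.5% DMSO final; technique: FRET read of cyan and yellow fluorescence; timing: 50 min enzyme reaction, room temperature, light-protected; reagent: SFCypet-SUMO1-SFYpet substrate at 25 nM; control set: no-enzyme low, enzyme-DMSO high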
EBI2 block = EBI2 receptor antagonists, beta-arrestin recruitment, primary screen, cell-based, luminescence, 7a,25-OHC stimulation, uHTS | inhibition, % at 5 µM | 7a,25-OHC stimulated | AID 651636, 2012 | G-protein coupled receptor 183 (Homo sapiens), P32249 | 360,000 tested, 0.81% active; in the data active means inhibition above about 38%;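 further: enzyme fragment complementation signal reports receptor beta-arrestin coupling in cells; 0% = agonist plus DMSO wells and 100% = wells without agonist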
Target sequence (P32249 whole entry, looked up, the tested form may be a part): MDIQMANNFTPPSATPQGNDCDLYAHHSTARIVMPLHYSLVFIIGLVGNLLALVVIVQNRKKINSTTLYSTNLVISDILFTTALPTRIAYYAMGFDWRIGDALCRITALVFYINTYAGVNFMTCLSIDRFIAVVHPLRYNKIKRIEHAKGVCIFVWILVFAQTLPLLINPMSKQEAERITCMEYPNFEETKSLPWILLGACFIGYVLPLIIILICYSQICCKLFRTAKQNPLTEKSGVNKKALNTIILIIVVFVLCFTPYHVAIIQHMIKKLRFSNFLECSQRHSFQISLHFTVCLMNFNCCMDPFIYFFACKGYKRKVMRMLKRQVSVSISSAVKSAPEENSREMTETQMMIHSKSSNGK
NR3A LBD binder = binders of NR3A ligand-binding domain, primary screen, biophysical, differential scanning fluorimetry, uHTS; Glutamate receptor ionotropic, NMDA 3A (GRIN3A) ligand-binding domain; NR3A LBD differential scanning fluorimetry, Tm shift; 0% = protein alone, 100% = glycine-bound protein; Tm shift relative to glycine control, % at 25 µM; 340,000 tested, 2.5% active; AID 1259313, 2017;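 active means melting temperature shift of at least 10% of the positive control shift, at one fixed dose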
MPTP block = mitochondrial permeability transition pore inhibitors, primary screen, biochemical, isolated mouse mitochondria, absorbance | Ca2+ swelling absorbance, 30 min | inhibition, % at 10 µM | 360,000 tested, 1.4% active;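 active means inhibition of 50% or more, scaled per plate between neutral and stimulator controls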;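 further: 0% = DMSO wells given calcium and 100% = 1 mM EGTA wells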
Rh123 counter = fluorescence retest of MPTP screen hits in isolated mitochondria, single concentration; inhibition, % at 10 µM; shares compounds with MPTP block; membrane potential, Rhodamine 123 fluorescence; AID 624504, 2012; 5,000 tested, 78% active; in the data active means inhibition above about 22%;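 further: 0% = DMSO vehicle and 100% = positive control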
MPTP swell DR = mitochondrial permeability transition pore inhibitors, dose response, biochemical, absorbance, uHTS hits | shares compounds with MPTP block | isolated mitochondria swelling | IC50, µM | 780 tested, 58% active | AID 651561, 2012; in the data active means IC50 below about 20 µM
MPTP counter DR = fluorescent counter-screen in isolated mitochondria, dose response, counter-screen for MPTP inhibitor project, biochemical, fluorescence, uHTS hits; shares compounds with MPTP block; isolated mitochondria counterscreen, fluorescence read-out; IC50, µM; 780 tested, 49% active; in the data active means IC50 below about 80 µM
Numbers without * were called inactive.

Results for CSc1nnc2c3ccccc3n(Cc3ccccc3)c2n1 ?
SENP1 inh: 1; EBI2 block: 7; NR3A LBD binder: 3; MPTP block: 1

How did C/C(=N\NC(=S)NCCc1ccccc1)c1ccc(Cl)cc1Cl do in these assays?
SENP1 inh: 1; EBI2 block: 13; NR3A LBD binder: -2; MPTP block: 1

What do the screens show for `CCCOc1ccc(CSCCNC(=S)Nc2ccccc2)cc1`?
SENP1 inh: 1; EBI2 block: 22; NR3A LBD binder: 3; MPTP block: 95*; Rh123 counter: 94*

What do the screens show for `CCc1ccccc1NCC(=O)Nc1ccc(Cl)c(C(F)(F)F)c1`?
SENP1 inh: 0; EBI2 block: 12; NR3A LBD binder: 21*; MPTP block: 69*; Rh123 counter: 86*

How did CC(OC(=O)CCc1nc2ccccc2c(=O)[nH]1)C(=O)c1ccc(C(C)(C)C)cc1 (stereo not drawn) do in these assays?
SENP1 inh: -3; EBI2 block: 11; NR3A LBD binder: -3; MPTP block: 96*; Rh123 counter: 86*

Results for NN/C(=C\[N+](=O)[O-])Nc1ccc(Cl)cc1 ?
SENP1 inh: -3; EBI2 block: 13; NR3A LBD binder: 0; MPTP block: 55*; Rh123 counter: 87*

How did CC(C)N1CCC(=NNC(=O)c2cccs2)CC1 do in these assays?
SENP1 inh: 3; EBI2 block: -6; NR3A LBD binder: 0; MPTP block: 1

What do the screens show for `O=C1c2ccccc2NC2CCCCCN12` (stereo not drawn)?
SENP1 inh: 1; EBI2 block: 10; NR3A LBD binder: 5; MPTP block: 0

What do the screens show for `Cc1nn(CCCC(=O)N2CCN(c3ccc(F)cc3)CC2)c(C)c1[N+](=O)[O-]`?
SENP1 inh: 3; EBI2 block: 3; NR3A LBD binder: 1; MPTP block: 1

How did CCCCNC(=S)Nc1ccc(SC(F)F)cc1 do in these assays?
SENP1 inh: 0; EBI2 block: 3; NR3A LBD binder: 0; MPTP block: 98*; Rh123 counter: 73*

Results for N#Cc1ccc(C(=O)NC23CC4CC(CC(C4)C2)C3)cc1 ?
SENP1 inh: 0; EBI2 block: -4; NR3A LBD binder: 0; MPTP block: 0

How did N#CCC(=N)N1CCN(c2ccccc2)CC1 do in these assays?
SENP1 inh: 0; EBI2 block: 7; NR3A LBD binder: 1; MPTP block: -1

What do the screens show for `COc1ccc(C)cc1NC(=O)C(OC(=O)C1CC1)c1ccccc1` (stereo not drawn)?
SENP1 inh: 0; EBI2 block: -3; NR3A LBD binder: 1; MPTP block: 4

What do the screens show for `Cc1cc(Br)cc(/C=N/NC(=O)c2ccc3c(c2)OCO3)c1O`?
SENP1 inh: 0; EBI2 block: 20; NR3A LBD binder: 6; MPTP block: 65*; Rh123 counter: 49*

Results for O=C(CSc1nc2ccccc2o1)Nc1ccc(N2CCOCC2)c(Cl)c1 ?
SENP1 inh: 1; EBI2 block: -3; NR3A LBD binder: -1; MPTP block: 97*; Rh123 counter: 93*

Results for O=S(=O)(c1ccccc1)N1CCN(c2cc(-c3ccccc3)nc3ncnn23)CC1 ?
SENP1 inh: 2; EBI2 block: 16; NR3A LBD binder: 0; MPTP block: 82*; Rh123 counter: 78*

How did O=C(NC(=S)Nc1nc2c(s1)CSc1ccccc1-2)c1ccccc1 do in these assays?
SENP1 inh: -7; EBI2 block: -2; NR3A LBD binder: 5; MPTP block: 95*; Rh123 counter: 91*

What do the screens show for `Cc1nc(Nc2ccc(Cl)c(Cl)c2)sc1C(=O)Nc1ccccc1`?
SENP1 inh: 0; EBI2 block: 30; NR3A LBD binder: 32*; MPTP block: 82*; Rh123 counter: 64*

How did COc1ccc(NC(=O)CN2CCOCC2)cc1 do in these assays?
SENP1 inh: 3; EBI2 block: -3; NR3A LBD binder: -4; MPTP block: 0

What do the screens show for `CCc1ccccc1NC(=O)c1cc(-c2cccc(O)c2)on1`?
SENP1 inh: 3; EBI2 block: 12; NR3A LBD binder: -7; MPTP block: 102*; Rh123 counter: 6; MPTP swell DR: 2.1*; MPTP counter DR: >80

Results for CCCCC(=O)Nc1ncc([N+](=O)[O-])s1 ?
SENP1 inh: -5; EBI2 block: 6; NR3A LBD binder: 1; MPTP block: 1

Results for COC(=O)CCN(C(=O)C1C2CC3CC(C2)CC1C3)c1ccccn1 (stereo not drawn) ?
SENP1 inh: -1; EBI2 block: 6; NR3A LBD binder: -1; MPTP block: 0

How did O=C(Nc1ncc(S(=O)(=O)c2ccc([N+](=O)[O-])cc2)s1)c1cccnc1 do in these assays?
SENP1 inh: 3; EBI2 block: -9; NR3A LBD binder: 0; MPTP block: 7

What do the screens show for `O=C(NNC1=C(C(=O)C(F)(F)F)CCC1)c1ccc(Br)cc1`?
SENP1 inh: -11; EBI2 block: 0; NR3A LBD binder: -18; MPTP block: 93*; Rh123 counter: 75*

Results for Cc1cc(/C=N/n2cnnc2)c(C)n1-c1ccc(OCc2ccc(Cl)cc2)cc1 ?
SENP1 inh: -1; EBI2 block: 25; NR3A LBD binder: -2; MPTP block: 114*; Rh123 counter: 100*

How did Cc1cc(/C=N/n2c(COc3ccccc3)nc3ccccc3c2=O)c(O)c([N+](=O)[O-])c1 do in these assays?
SENP1 inh: 20; EBI2 block: 45*; NR3A LBD binder: 16*; MPTP block: 79*; Rh123 counter: 33*

Results for Cc1cc(N2CCN(C)CC2)ccc1NC(=O)c1cccc(S(=O)(=O)N2CCc3ccccc3C2)c1 ?
SENP1 inh: 2; EBI2 block: 2; NR3A LBD binder: -5; MPTP block: 92*; Rh123 counter: -1
